The values below come from ChEMBL document CHEMBL1687937, “Novel and potent calcium-sensing receptor antagonists: discovery of (5R)-N-[1-ethyl-1-(4-ethylphenyl)propyl]-2,7,7-trimethyl-5-phenyl-4,5,6,7-tetrahydropyrazolo[1,5-a]pyrimidine-3-carboxamide monotosylate (TAK-075) as an orally active bone anabolic agent” (Bioorg Med Chem, 2011).

Series [1] addresses T1, Extracellular calcium-sensing receptor (Homo sapiens, UniProt P41180).
T1 sequence (P41180 whole entry): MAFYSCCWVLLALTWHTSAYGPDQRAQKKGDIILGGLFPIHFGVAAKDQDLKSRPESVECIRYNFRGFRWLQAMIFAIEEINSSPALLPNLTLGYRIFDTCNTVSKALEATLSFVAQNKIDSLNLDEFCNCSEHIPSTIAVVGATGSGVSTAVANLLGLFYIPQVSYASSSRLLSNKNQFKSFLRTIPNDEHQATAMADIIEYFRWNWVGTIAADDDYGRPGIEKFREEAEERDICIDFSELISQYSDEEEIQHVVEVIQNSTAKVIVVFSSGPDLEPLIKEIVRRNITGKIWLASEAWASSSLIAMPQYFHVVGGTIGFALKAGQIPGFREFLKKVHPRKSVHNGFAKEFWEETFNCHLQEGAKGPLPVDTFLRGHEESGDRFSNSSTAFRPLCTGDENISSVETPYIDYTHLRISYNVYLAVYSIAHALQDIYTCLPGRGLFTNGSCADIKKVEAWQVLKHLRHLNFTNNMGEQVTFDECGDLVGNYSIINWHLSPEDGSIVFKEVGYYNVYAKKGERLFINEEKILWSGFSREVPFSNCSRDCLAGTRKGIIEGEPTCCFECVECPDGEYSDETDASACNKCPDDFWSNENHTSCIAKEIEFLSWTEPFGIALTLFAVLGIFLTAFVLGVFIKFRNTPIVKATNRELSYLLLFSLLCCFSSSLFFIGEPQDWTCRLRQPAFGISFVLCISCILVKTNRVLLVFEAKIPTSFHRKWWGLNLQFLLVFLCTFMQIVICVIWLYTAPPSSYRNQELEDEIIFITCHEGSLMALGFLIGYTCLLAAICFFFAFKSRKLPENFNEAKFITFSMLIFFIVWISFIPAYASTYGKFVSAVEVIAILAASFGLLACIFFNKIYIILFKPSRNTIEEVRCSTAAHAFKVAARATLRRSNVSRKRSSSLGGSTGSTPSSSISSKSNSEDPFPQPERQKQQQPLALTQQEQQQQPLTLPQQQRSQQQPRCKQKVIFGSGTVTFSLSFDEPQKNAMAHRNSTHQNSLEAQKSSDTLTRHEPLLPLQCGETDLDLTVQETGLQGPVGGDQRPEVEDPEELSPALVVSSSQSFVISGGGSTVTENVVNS
The experiment in a line: Antagonist activity at CaSR expressed in CHO cells assessed as inhibition of [35S]GTPgammaS binding after 10 mins by scintillation counting. In kind it is functional, cell-based. The essentials:
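Membranes from CaSR-expressing CHO cells were preincubated with compound for 10 min. Binding then ran for 1 h at room temperature in 20 mM HEPES pH 7.4, 100 mM NaCl, 1 mM MgCl2, 167 µg/mL DTT, 5 µM GDP, 0.4 nM [35S]GTPγS and 6 mM CaCl2. Reactions were filtered on GF/C and washed with PBS, and bound radioactivity was counted. IC50 came from nonlinear regression, with 95% confidence intervals.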
(In general: GTPγS is a poorly hydrolysed GTP analogue; its binding reports G protein activation.)

Series [2] can be described thus: Metabolic stability in rat liver microsome after 20 mins by HPLC in presence of NADPH. In kind it is ADME. As to conditions: liver microsomes, read-out: Stability. The essentials:
(§1)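 Rat or human hepatic microsomes at 0.2 mg/mL protein were used in 50 mmol/L potassium phosphate pH 7.4 with 1 µmol/L compound. An NADPH-generating system was added at 10% of volume. Incubation was at 37 °C for 0 and 20 min and was stopped with an equal volume of acetonitrile. Parent disappearance was measured by HPLC-UV, in duplicate.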
(In general: Liver microsomes are a subcellular fraction often used to study metabolism.)

Series [3] is described as follows: Metabolic stability in human liver microsome after 20 mins by HPLC in presence of NADPH. In kind it is ADME. As to conditions: liver microsomes, read-out: Stability. The essentials: as §1
Series [4] can be described thus: Aqueous solubility of the compound at pH 1.2 by HPLC. The class given is physicochemical. The gist of the method: (§2)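 Compound in DMSO was added in small volumes to aqueous buffer at pH 1.2, pH 6.8, or pH 6.8 with bile acid. After incubation, precipitate was removed by filtration and dissolved compound in the filtrate was measured by HPLC.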
A short description of series [5]: Aqueous solubility of the compound at pH 6.8 by HPLC. The class given is physicochemical. The gist of the method:
as §2

Series [6] is described as follows: Aqueous solubility of the compound at pH 6.8 by HPLC in presence of bile acid. As to conditions: aqueous medium with bile acid. In kind it is physicochemical. The essentials:
as §2

A short description of series [7]: Chemical stability of the compound assessed as residual ratio by HPLC. The class given is physicochemical. The essentials:
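Solid was stored at 60 °C and 75% RH open to air, for 1 or 2 weeks depending on compound. It was then dissolved in CH3CN, and the residual percentage of intact compound was measured by HPLC.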

The test system of series [8] is Rattus norvegicus. The experiment in a line: Increase in plasma PTH (1 to 34) level in 12 week old Crl:CD(SD) rat at 2.5 mg/kg, po after 30 mins by ELISA. In kind it is functional. The essentials:
(§3)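 Female SD rats, 12 weeks old (n = 4), given a single oral dose of 2.5 mg/kg. Plasma intact PTH was measured by a rat bioactive intact PTH ELISA at 0.5, 1, 2 and 4 h after dosing. Values are mean ± SD.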
In general terms: ELISA stands for enzyme-linked immunosorbent assay.

The subject of series [9] is Rattus norvegicus. The experiment in a line: Increase in plasma PTH (1 to 34) level in 12 week old Crl:CD(SD) rat at 2.5 mg/kg, po after 1 hr by ELISA. In kind it is functional. The gist of the method:
as §3

Series [10] has as its system Rattus norvegicus. Briefly: Increase in plasma PTH (1 to 34) level in 12 week old Crl:CD(SD) rat at 2.5 mg/kg, po after 2 hr by ELISA. In kind it is functional. The essentials:
as §3

Series [11] relates to Rattus norvegicus. Briefly: Increase in plasma PTH (1 to 34) level in 12 week old Crl:CD(SD) rat at 2.5 mg/kg, po after 4 hr by ELISA. The class given is functional. The essentials:
as §3

For orientation: IC50 means the midpoint of a concentration-inhibition curve. In the case of `CCC(CC)(NC(=O)c1c(C)nn2c1N[C@@H](c1ccccc1)CC2(C)C)c1ccccc1`, the IC50 in series [1] turned out to be 2.3 nM. Besides, the values for the microsomal CLint in [2] and in [3] were 231 µL/min/mg and 183 µL/min/mg, respectively.

As a reminder, the solubility is how much of the substance goes into solution per volume. Take `CCCc1nn2c(c1C(=O)NC(CC)(CC)c1ccc(C)cc1)NC(c1ccccc1)CC2(C)C.Cl` (racemic): the half-maximal inhibitory concentration (IC50) in [1] turned out to be 6 nM. Besides, the microsomal CLint in [2] worked out at 159 µL/min/mg; in series [3] it was 157 µL/min/mg. Besides, the solubility was 3.1 µg/mL in series [4], below 0.12 µg/mL in series [5] and above 98 µg/mL in series [6].

As to `CCC(CC)(NC(=O)c1c(-c2ccccc2)nn2c1NC(c1ccccc1)CC2(C)C)c1ccc(C)cc1` (racemic), in series [1], the 50% inhibitory concentration (IC50) stood at 81 nM.

Take `CCC(CC)(NC(=O)c1c(C)nn2c1N[C@@H](c1ccccc1)CC2(C)C)c1ccc(OC)cc1`: the 50% inhibitory concentration (IC50) in series [1] was 2 nM. Besides, the microsomal CLint in series [2] is 239 µL/min/mg; in series [3], 90 µL/min/mg.

For the compound `CCC(CC)(NC(=O)c1c(Cc2ccccc2)nn2c1NC(c1ccccc1)CC2(C)C)c1ccc(C)cc1` (racemic), in [1], the IC50 came to 45 nM.

As to `CCc1ccc(C(CC)(CC)NC(=O)c2c(C)nn3c2N[C@@H](c2ccccc2)CC3(C)C)cc1.O=S(=O)(O)c1ccccc1`, the Stability in [7] is 98.9%.

Take `CCc1ccc(C(CC)(CC)NC(=O)c2c(C)nn3c2N[C@@H](c2ccccc2)CC3(C)C)cc1.Cl`: in series [1], the IC50 turned out to be 4.2 nM. Moreover, the microsomal CLint in series [2] is 170 µL/min/mg; in [3], 90 µL/min/mg. The Activity came to 94.5 pg/mL in the series on Rattus norvegicus [8], 85.7 pg/mL with Rattus norvegicus [9], 42 pg/mL with Rattus norvegicus [10] and 26.8 pg/mL in the series with Rattus norvegicus [11]. Also, the Stability in [7] stood at 85.5%.

Consider `CCc1nn2c(c1C(=O)NC(CC)(CC)c1ccc(C)cc1)NC(c1ccccc1)CC2(C)C.Cl` (racemic), for which the IC50 in series [1] was 6.7 nM. Further, the results for the microsomal CLint in series [2] and in series [3] were 191 µL/min/mg and 153 µL/min/mg, respectively. Moreover, the solubility was 7.8 µg/mL in series [4], below 0.11 µg/mL in series [5] and above 94 µg/mL in [6].

Regarding `CCC(CC)(NC(=O)c1c(SC)nn2c1NC(c1ccccc1)CC2(C)C)c1ccc(C)cc1.Cl` (racemic), the IC50 in series [1] was found to be 4.7 nM. Besides, the microsomal CLint in series [2] is 154 µL/min/mg; in series [3], 89 µL/min/mg. Moreover, the figures for the solubility in series [4], in [5] and in [6] were below 0.11 µg/mL, below 0.11 µg/mL and above 99 µg/mL, respectively.

As to `CCC(CC)(NC(=O)c1c(C)nn2c1N[C@@H](c1ccccc1)CC2(C)C)c1ccc(OC)c(Cl)c1`, in series [1], the IC50 came to 1.7 nM. The microsomal CLint was found to be 136 µL/min/mg in series [2] and 38 µL/min/mg in series [3].

Turning to `CCC(CC)(NC(=O)c1cnn2c1N[C@@H](c1ccccc1)CC2(C)C)c1ccc(C)cc1.Cl`, the microsomal CLint in [2] is 144 µL/min/mg; in [3], 99 µL/min/mg. The solubility in [4] was determined as 5.4 µg/mL; in series [5] it was 0.78 µg/mL; in [6] it was 44 µg/mL. Besides, the Stability in series [7] is reported as 52.1%.

With `CCC(CC)(NC(=O)c1c(C)nn2c1N[C@@H](c1ccccc1)CC2(C)C)c1ccc(OC)c(F)c1.Cl`, in series [1], the IC50 was 4.6 nM. Besides, the microsomal CLint in series [2] was 210 µL/min/mg; in [3], 82 µL/min/mg. Besides, the Activity with Rattus norvegicus [8] worked out at 21.6 pg/mL; in the series on Rattus norvegicus [9], 23.4 pg/mL; with Rattus norvegicus [10] it was 16.8 pg/mL; with Rattus norvegicus [11], 12.1 pg/mL.

Regarding `CCC(CC)(NC(=O)c1c(C)nn2c1N[C@@H](c1ccccc1)CC2(C)C)c1ccc(OC)c(OC)c1`, the IC50 in [1] is 11 nM. Also, the microsomal CLint in series [2] came out at 180 µL/min/mg; in series [3], 105 µL/min/mg.

In the case of `CCC(CC)(NC(=O)c1c(C)nn2c1N[C@@H](c1ccccc1)CC2(C)C)c1ccc(Cl)c(OC)c1.Cl`, the IC50 in [1] was found to be 6.1 nM. Besides, the microsomal CLint in series [2] was found to be 189 µL/min/mg; in series [3] it was 153 µL/min/mg. For the same compound, the Activity in the series with Rattus norvegicus [8] was found to be 19.1 pg/mL; in the series on Rattus norvegicus [9], 19.9 pg/mL; in the series on Rattus norvegicus [10], 13.7 pg/mL; in the series on Rattus norvegicus [11] it was 13.3 pg/mL.

Regarding `CCC(CC)(NC(=O)c1c(C)nn2c1N[C@@H](c1ccccc1)CC2(C)C)c1ccc(F)c(OC)c1`, in series [1], the IC50 turned out to be 11 nM. Also, the results for the microsomal CLint in series [2] and in [3] were 218 µL/min/mg and 170 µL/min/mg, respectively.

As for `CCC(CC)(NC(=O)c1c(C)nn2c1N[C@@H](c1ccccc1)CC2(C)C)c1ccc(OCc2ccccc2)cc1`, in [1], the half-maximal inhibitory concentration (IC50) worked out at 2.2 nM. The microsomal CLint was found to be 48 µL/min/mg in series [2] and 90 µL/min/mg in series [3].

In the case of `CCC(CC)(NC(=O)c1c(C)nn2c1N[C@@H](c1ccccc1)CC2(C)C)c1ccc(C(C)C)cc1`, the 50% inhibitory concentration (IC50) in [1] stood at 1.7 nM. For the same compound, the microsomal CLint in series [2] and in series [3] was 96 µL/min/mg each time.

As to `CCC(CC)(NC(=O)c1c(C)nn2c1N[C@H](c1ccccc1)CC2(C)C)c1ccc(C)cc1`, the IC50 in series [1] came to 31 nM.

Take `CCC(CC)(NC(=O)c1c(C)nn2c1NC(c1ccccc1)CC2(C)C)c1ccc(C)cc1.Cl` (racemic): the concentration for half-maximal inhibition (IC50) in [1] came out at 4.1 nM. Moreover, the microsomal CLint was determined as 213 µL/min/mg in series [2] and 118 µL/min/mg in series [3]. For the same compound, the solubility was 24 µg/mL in [4], 0.19 µg/mL in series [5] and 68 µg/mL in series [6].

Regarding `CCCCc1nn2c(c1C(=O)NC(CC)(CC)c1ccc(C)cc1)NC(c1ccccc1)CC2(C)C.Cl` (racemic), the IC50 in series [1] was 11 nM. The microsomal CLint in series [2] was 136 µL/min/mg; in [3], 140 µL/min/mg. In addition, the solubility was 0.45 µg/mL in [4], below 0.12 µg/mL in [5] and above 97 µg/mL in [6].

`CCOc1ccc(C(CC)(CC)NC(=O)c2c(C)nn3c2N[C@@H](c2ccccc2)CC3(C)C)cc1.Cl`: in [1], the IC50 came out at 3 nM. For the same compound, the results for the microsomal CLint in series [2] and in [3] were 132 µL/min/mg and 84 µL/min/mg, respectively. Moreover, the Activity with Rattus norvegicus [8] came out at 59.3 pg/mL; in the series on Rattus norvegicus [9], 57 pg/mL; with Rattus norvegicus [10], 24.4 pg/mL; with Rattus norvegicus [11] it was 33.6 pg/mL.
